Activity calls are given as the source filed them.
Experiments:
Leishmania pifanoi [1] = assay: Antileishmanial activity against Leishmania pifanoi […] axenic amastigotes incubated for 96 hrs by MTT assay; format: functional, organism-based
Summary of the method: (§1)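 Parasites washed in HBSS-Glc and resuspended at 2×10^6 cells/ml in fresh growth medium with compound at 0.78-50.0 µM. Promastigotes grown in RPMI 1640-modified medium + 10% HIFCS, 72 h at 26 °C; axenic amastigotes in medium 199 + 20% HIFCS + 50 µg/ml hemin, 96 h at 32 °C. MTT 0.5 mg/ml for 2 h, formazan dissolved in SDS (5% final), absorbance 590 nm. Triplicates, ≥2 experiments, IC50 computed.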

J774 = assay: Cytotoxicity against mouse J774 cells incubated for 48 hrs by MTT assay; format: cell-based; conditions: J774, 48 h
Summary of the method: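 J774.1 cells grown in RPMI-1640 + 10% heat-inactivated FCS, 2 mM L-glutamine, penicillin-streptomycin, 37 °C, 5% CO2. Seeded at 10^5 cells/well and left overnight, then compound in fresh medium for 48 h. MTT 0.5 mg/ml final, 2 h; SDS 0.1% final, 2 h at 37 °C; read at 595 nm. Triplicate samples, ≥2 independent experiments; CC50 calculated.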

Leishmania donovani [2] = assay: Antileishmanial activity against Leishmania donovani MHOM/SD/00/1S-2D promastigotes incubated for 72 hrs by MTT assay; format: functional, organism-based; summary of the method: as §1
[3] = Selectivity index, ratio of IC50 for mouse J774 cells to IC50 for Leishmania pifanoi […] axenic amastigotes; format: toxicity; conditions: read-out: Ratio IC50
Leishmania donovani [4] = assay: Antileishmanial activity against Leishmania donovani promastigotes harboring 3-Luc gene assessed as decrease in parasites viability using DMNEP-D-luciferin as substrate at 50 uM incubated for 10 mins by luminescence assay relative to control; format: functional
Summary of the method: (§2)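 3-Luc L. donovani promastigotes, episomally expressing cytoplasmic firefly luciferase and grown at 26 °C in RPMI 1640-modified medium + 10% HIFCS with G-418 (30 µg/ml). Assay: cells at 20 × 10^6/ml in HBSS-Glc with caged DMNPE-luciferin (50 µM final). Compound added once luminescence plateaued; luminescence followed over time, expressed as % of value at addition (100%). Luciferase inhibition controls run.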

Leishmania donovani [5] = assay: Induction of plasma membrane permeabilization in Leishmania donovani MHOM/SD/00/1S-2D promastigotes at 50 uM by sytox green-based fluorescence assay; format: functional, organism-based
Summary of the method: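 Promastigotes at 20×10^6 cells/ml in HBSS-Glc with SYTOX Green 1.0 μM final. Compound added after a stable baseline; fluorescence rise (ex 504/em 524 nm) monitored. Values given as percent of full permeabilization by 0.1% Triton X-100.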

Leishmania donovani [6] = assay: Induction of mitochondrial dysfunction in Leishmania donovani MHOM/SD/00/1S-2D promastigotes as mitochondrial membrane potential at 50 uM incubated for 4 hrs by Rh123 staining based flow cytometry; format: functional, organism-based
Leishmania donovani [7] = assay: Induction of mitochondrial dysfunction in Leishmania donovani MHOM/SD/00/1S-2D promastigotes as mitochondrial membrane potential at 25 uM incubated for 4 hrs by Rh123 staining based flow cytometry; format: functional, organism-based
Leishmania donovani [8] = assay: Induction of cell cycle arrest in Leishmania donovani MHOM/SD/00/1S-2D promastigotes assessed as cell accumulation in subG1 phase at 10 uM incubated for 48 hrs by propidium iodide staining based flow cytometric analysis (RVb = 4.6%); format: functional
Leishmania donovani [9] = assay: Induction of morphological damage in Leishmania donovani MHOM/SD/00/1S-2D promastigotes assessed as increase in intracellular acidic pH at 5 uM pretreated with acridine orange followed by compound addition by acridine orange based fluorescence assay; format: functional, organism-based
Summary of the method: (§3)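 Promastigotes at 40×10^6 cells/ml loaded with acridine orange 2 μM (5 min, 26 °C), washed and readjusted to the same density. Kinetic fluorescence (ex 488/em 530 nm) followed after adding compound 5 μM once the signal was stable. For confocal imaging, loaded cells were given compound 5 μM for 1 h, washed and immobilized on hydrogel; imaged at ex 488/em 650 nm.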

Leishmania donovani [10] = assay: Induction of morphological damage in Leishmania donovani MHOM/SD/00/1S-2D promastigotes assessed as increase in intracellular acidic pH at 5 uM pretreated with acridine orange followed by compound addition and measured at 1 hr by acridine orange based confocal microscopic method; format: functional, organism-based; summary of the method: as §3
Leishmania donovani [11] = assay: Induction of cell cycle arrest in Leishmania donovani MHOM/SD/00/1S-2D promastigotes assessed as cell accumulation in subG1 phase at 20 uM incubated for 48 hrs by propidium iodide staining based flow cytometric analysis (RVb = 4.6%); format: functional
Leishmania donovani [12] = assay: Antileishmanial activity against Leishmania donovani promastigotes harboring 3-Luc gene assessed as threshold concentration of compound using DMNEP-D-luciferin as substrate measured at < 5 mins by luminescence assay; format: functional; summary of the method: as §2
Leishmania donovani [13] = assay: Induction of morphological changes in Leishmania donovani MHOM/SD/00/1S-2D promastigotes assessed as strong vacuolization of the cytoplasm at 5 uM incubated for 12 hrs by TEM analysis; format: functional, organism-based
Summary of the method: (§4)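 Promastigotes held in full growth medium with compound 5 μM for 12 h. Washed with HBSS, fixed in 5% glutaraldehyde, post-fixed with 2.5% OsO4 for 1 h, dehydrated through graded ethanol, treated with propylene oxide, embedded in Epon 812. Sections cut with a diamond knife and examined by transmission electron microscopy.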

Leishmania pifanoi [14] = assay: Antileishmanial activity against CFSE-labelled Leishmania pifanoi MHOM/VE/60/Ltrod axenic amastigotes infected in mouse peritoneal macrophage assessed as infection index at 10 uM incubated for 12 hrs by DAPI staining based confocal microscopic method (reference value: 5.3 +/- 2.5); format: functional
Leishmania donovani [15] = assay: Induction apoptosis in Leishmania donovani MHOM/SD/00/1S-2D promastigotes at 20 uM incubated for 48 hrs by propidium iodide staining based flow cytometric analysis; format: functional, organism-based
[16] = Drug localization in mitochondria of Leishmania pifanoi MHOM/VE/60/Ltrod axenic amastigotes assessed as punctate pattern formation at 20 uM incubated for 1 hr by DAPI staining based confocal microscopic method; format: ADME
Summary of the method: (§5)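 Living axenic amastigotes given compound 20 µM for 1 h at 32 °C, then DAPI 5 µg/ml for 30 min before confocal imaging. Compound ex 488/em 520 nm, DAPI ex 350/em 460 nm. For depolarized mitochondria, 1 mM KCN added 15 min before compound. For colocalization, MitoTracker Red 0.05 µM (10 min, 32 °C) preceded compound; overlap given as Pearson coefficient.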

Leishmania donovani [17] = assay: Induction of morphological changes in Leishmania donovani MHOM/SD/00/1S-2D promastigotes assessed as swollen mitochondrion at 5 uM incubated for 12 hrs by TEM analysis; format: functional, organism-based; summary of the method: as §4
[18] = Drug localization in KCN-induced depolarized Leishmania pifanoi MHOM/VE/60/Ltrod axenic amastigotes mitochondria at 20 uM pretreated with KCN for 15 mins followed by compound addition and measured at 1 hr by MitoTracker dye based confocal microscopic method; format: ADME; summary of the method: as §5
Leishmania donovani [19] = assay: Induction of morphological changes in Leishmania donovani MHOM/SD/00/1S-2D promastigotes assessed as appearance of distended acidocalcisomes at 5 uM incubated for 12 hrs by TEM analysis; format: functional, organism-based; summary of the method: as §4
[20] = Inhibition of luciferase (unknown origin) at 50 uM

SMILES	IC50 (Leishmania pifanoi [1])	IC50 (J774)	IC50 (Leishmania donovani [2])	selectivity ratio [3]	Activity (Leishmania donovani [4])	Activity (Leishmania donovani [5])	also measured
Cc1cc(N)c2ccccc2n1	> 50 µM	> 50 µM	10.9 µM	–	–	–	–
O=C(CNc1ccc(Cl)cc1Cl)NCCNc1cc(/C=C/c2ccccc2)nc2ccccc12	1.2 µM	> 50 µM	8.4 µM	> 41.6	–	–	–
CCN(CC)Cc1cc(Nc2cc(/C=C/c3ccccc3)nc3ccccc23)ccc1O	9 µM	37 µM	9.6 µM	4.1	81.8%	–	–
C(=C\c1cc(-c2c[nH]c3ccccc23)c2ccccc2n1)/c1ccccc1	1 µM	4.1 µM	1.5 µM	4.1	64.6%	–	–
O=C(CNc1ccc(Cl)cc1Cl)NCCCCNc1cc(/C=C/c2ccccc2)nc2ccccc12	12.3 µM	7.3 µM	2.1 µM	0.6	–	–	–
Nc1cc(/C=C/c2ccccc2)nc2ccccc12	8.9 µM	4.4 µM	0.5 µM	0.5	–	–	–
O=C(CN1CCCC1)NCCNc1cc(/C=C/c2ccccc2)nc2ccccc12	0.9 µM	12.5 µM	2.1 µM	13.9	49.9%	inactive	–
O=C(CNc1ccccc1)NCCCCNc1cc(/C=C/c2ccccc2)nc2ccccc12	6.9 µM	3.3 µM	1.6 µM	0.48	–	–	–
NCCNc1cc(/C=C/c2ccccc2)nc2ccccc12	> 50 µM	4.6 µM	2.4 µM	< 0.1	–	–	–
CN1CCN(CC(=O)NCCNc2cc(/C=C/c3ccccc3)nc3ccccc23)CC1	3.5 µM	34 µM	3.5 µM	9.7	78.5%	inactive	–
O=C(CN1CCCC1)NCCCCNc1cc(/C=C/c2ccccc2)nc2ccccc12	5.3 µM	7.1 µM	0.2 µM	1.4	23.3%	inactive	Activity (Leishmania donovani [6]): Active; Activity (Leishmania donovani [7]): Active
CC(=O)N(C(C)=O)c1cc(/C=C/c2ccccc2)nc2ccccc12	13.4 µM	> 25 µM	35.1 µM	> 1.86	–	–	–
COc1ccc2nc(C)cc(Nc3ccc(Oc4ccc(Cl)c5ccccc45)c(Cl)c3)c2c1	6.2 µM	> 50 µM	4.4 µM	> 8.1	–	–	Activity (Leishmania donovani [8]): 22.5%
CCN(CC)CC(=O)NCCNc1cc(/C=C/c2ccccc2)nc2ccccc12	0.9 µM	0.7 µM	1.6 µM	0.8	43.2%	inactive	–
O=C(CN1CCCCC1)NCCNc1cc(/C=C/c2ccccc2)nc2ccccc12	1.2 µM	4.7 µM	2.1 µM	3.4	46.4%	inactive	Activity (Leishmania donovani [6]): Active; Activity (Leishmania donovani [7]): Active
O=C(CNc1ccccc1)NCCNc1cc(/C=C/c2ccccc2)nc2ccccc12	4.3 µM	7.8 µM	3.3 µM	1.8	–	–	–
CN(C)CC(=O)NCCNc1cc(/C=C/c2ccccc2)nc2ccccc12	1.1 µM	15 µM	1.6 µM	13.6	62.7%	inactive	–
O=C(CN1CCN(c2ccccc2)CC1)NCCNc1cc(/C=C/c2ccccc2)nc2ccccc12	1.5 µM	4.5 µM	2.1 µM	3	–	–	–
CC(=O)Nc1cc(/C=C/c2ccccc2)nc2ccccc12	9.5 µM	> 25 µM	–	> 2.6	–	–	–
C(=C\c1ccc2ccccc2n1)/c1ccccc1	> 50 µM	> 50 µM	> 50 µM	–	–	–	Activity (Leishmania donovani [9]): inactive; Activity (Leishmania donovani [10]): inactive
CCOCC(=O)NCCNc1cc(/C=C/c2ccccc2)nc2ccccc12	1.6 µM	22.2 µM	3.4 µM	13.8	16.7%	inactive	Activity (Leishmania donovani [11]): 4.3%; Activity (Leishmania donovani [12]): 3.12 µM; Activity (Leishmania donovani [13]): Active; Activity_index (Leishmania pifanoi [14]): 1.6; Activity (Leishmania donovani [6]): Active; Activity (Leishmania donovani [9]): Active; Activity (Leishmania donovani [15]): inactive; Drug uptake [16]: Active; Activity (Leishmania donovani [7]): Active; Activity (Leishmania donovani [17]): Active; Activity (Leishmania donovani [10]): Active; Drug uptake [18]: Active; Activity (Leishmania donovani [19]): Active; inhibition [20]: < 2%
NCCCCNc1cc(/C=C/c2ccccc2)nc2ccccc12	> 25 µM	6.6 µM	0.44 µM	< 0.3	–	–	–
CC(C)(C)OC(=O)NCCCCNc1cc(/C=C/c2ccccc2)nc2ccccc12	4.9 µM	3.7 µM	0.56 µM	0.8	–	–	–
CCOCC(=O)NCCCCNc1cc(/C=C/c2ccccc2)nc2ccccc12	4.5 µM	7.2 µM	1.06 µM	1.6	–	inactive	–
O=C(CN1CCOCC1)NCCNc1cc(/C=C/c2ccccc2)nc2ccccc12	> 25 µM	> 50 µM	1.3 µM	–	79.8%	inactive	–
CC(C)(C)OC(=O)NCCNc1cc(/C=C/c2ccccc2)nc2ccccc12	4.3 µM	6.6 µM	0.45 µM	1.5	–	–	–
